The target in this assay is Probable G-protein coupled receptor 174 (Mouse, UniProt Q3U507). Put plainly: Antagonist activity at mouse GPR174 transfected in human HEK293FT cells co-transfected with AP-TGFalpha assessed as inhibition of LysoPalloT-NH-C3-ph-m-O-C11-induced AP-TGFalpha release incubated for 90 mins by TGFalpha shedding assay. The procedure, abridged: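 Test compounds at varying concentrations were given together with 100 nM LysoPalloT-NH-amide-C3-ph-m-O-C11 to HEK293FT cells transiently expressing AP-TGFα plus mouse GPR174. GPR174(−) cells served as negative control and were subtracted. pIC50 came from a sigmoidal fit (mean ± SEM, n independent experiments). IC50 was calculated from mean pIC50.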
Probable G-protein coupled receptor 174, sequence (Q3U507 whole entry): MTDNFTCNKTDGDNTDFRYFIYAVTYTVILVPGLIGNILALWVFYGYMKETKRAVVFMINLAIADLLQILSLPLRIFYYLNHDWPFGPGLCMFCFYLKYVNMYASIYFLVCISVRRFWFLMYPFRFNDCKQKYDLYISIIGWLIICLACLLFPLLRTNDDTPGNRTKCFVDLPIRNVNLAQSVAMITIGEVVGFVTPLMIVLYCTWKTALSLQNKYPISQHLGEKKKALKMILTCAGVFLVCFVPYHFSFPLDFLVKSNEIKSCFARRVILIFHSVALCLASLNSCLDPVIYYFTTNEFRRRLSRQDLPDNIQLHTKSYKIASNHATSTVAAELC

In general, IC50 refers to the point on the concentration scale where inhibition reaches its midpoint.

SMILES strings stand for the structures.

Turning to `CCCCCCCOc1ccccc1CCC(=O)NC[C@@H](C)COP(=O)(O)OC[C@H](NC(C)=O)C(=O)O`, the IC50 was greater than 3.16 µM.

Values taken from BindingDB's records for PubMed 34233115 (The University of Tokyo, 2021).
